Data published in ChEMBL document CHEMBL4190389, “Synthesis and activity of di- or trisubstituted N-(phenoxyalkyl)- or N-{2-[2-(phenoxy)ethoxy]ethyl}piperazine derivatives on the central nervous system” (Bioorg Med Chem Lett, 2018).
Active and inactive are the calls of the source. The rule behind the calls is not given here.

Experiments:
Mus musculus [1] = assay: Antidepressant-like activity in Albino Swiss CD-1 mouse assessed as immobility time at 5 mg/kg, ip administered 30 mins prior to test measured for last 4 mins of 6 mins observation by forced swim test (reference value: 153.9 to 201.9 secs); type: functional
[2] = target: 5-hydroxytryptamine receptor 7 (Homo sapiens, UniProt P34969); assay: biochemical; type: cell-based, CHO
Sequence of 5-hydroxytryptamine receptor 7 (P34969 whole entry): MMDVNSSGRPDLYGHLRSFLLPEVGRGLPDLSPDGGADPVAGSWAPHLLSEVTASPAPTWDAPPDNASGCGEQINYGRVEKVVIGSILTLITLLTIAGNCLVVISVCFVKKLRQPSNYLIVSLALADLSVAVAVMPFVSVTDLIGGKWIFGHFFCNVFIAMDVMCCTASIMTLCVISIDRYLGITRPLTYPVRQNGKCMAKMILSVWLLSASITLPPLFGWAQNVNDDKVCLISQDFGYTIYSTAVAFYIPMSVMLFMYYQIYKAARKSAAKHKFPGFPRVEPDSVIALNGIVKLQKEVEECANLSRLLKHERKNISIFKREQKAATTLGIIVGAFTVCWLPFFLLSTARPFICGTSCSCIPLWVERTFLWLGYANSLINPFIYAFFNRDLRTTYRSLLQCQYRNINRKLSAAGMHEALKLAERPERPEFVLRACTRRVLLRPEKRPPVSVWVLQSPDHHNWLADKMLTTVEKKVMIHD

Mus musculus [3] = assay: Anticonvulsant activity in Albino Swiss CD-1 mouse assessed as protection against 50 Hz current-induced seizure at 100 mg/kg, ip; type: functional, organism-based
[4] = Neurotoxicity in ip dosed Albino Swiss CD-1 mouse assessed as minimum dose required to induce motor impairment treated 30 mins prior to test by rotarod test; type: toxicity, organism-based; details: in vivo
[5] = target: 5-hydroxytryptamine receptor 6 (Homo sapiens, UniProt P50406); assay: Displacement of [3H]LSD from recombinant human 5-HT6 receptor expressed in CHO cells cell membranes after 60 mins by liquid scintillation counting method
Sequence of 5-hydroxytryptamine receptor 6 (P50406 whole entry): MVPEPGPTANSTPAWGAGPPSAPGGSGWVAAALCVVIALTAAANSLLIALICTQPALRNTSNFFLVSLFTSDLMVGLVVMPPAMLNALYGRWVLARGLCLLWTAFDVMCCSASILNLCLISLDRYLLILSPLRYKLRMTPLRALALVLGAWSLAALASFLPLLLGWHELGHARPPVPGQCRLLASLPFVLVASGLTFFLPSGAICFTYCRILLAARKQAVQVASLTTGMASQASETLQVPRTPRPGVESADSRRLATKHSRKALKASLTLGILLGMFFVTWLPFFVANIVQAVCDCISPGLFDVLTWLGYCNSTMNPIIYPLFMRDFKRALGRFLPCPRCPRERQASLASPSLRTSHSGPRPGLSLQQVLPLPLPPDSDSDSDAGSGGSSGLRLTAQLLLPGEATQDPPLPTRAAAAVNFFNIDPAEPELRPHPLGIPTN

D(2) dopamine receptor = D(2) dopamine receptor (Homo sapiens, UniProt P14416); assay: Displacement of [3H]methylspiperonee from recombinant human D2 receptor expressed in HEK293 cells cell membranes after 60 mins by liquid scintillation counting method
Sequence of D(2) dopamine receptor (P14416 whole entry): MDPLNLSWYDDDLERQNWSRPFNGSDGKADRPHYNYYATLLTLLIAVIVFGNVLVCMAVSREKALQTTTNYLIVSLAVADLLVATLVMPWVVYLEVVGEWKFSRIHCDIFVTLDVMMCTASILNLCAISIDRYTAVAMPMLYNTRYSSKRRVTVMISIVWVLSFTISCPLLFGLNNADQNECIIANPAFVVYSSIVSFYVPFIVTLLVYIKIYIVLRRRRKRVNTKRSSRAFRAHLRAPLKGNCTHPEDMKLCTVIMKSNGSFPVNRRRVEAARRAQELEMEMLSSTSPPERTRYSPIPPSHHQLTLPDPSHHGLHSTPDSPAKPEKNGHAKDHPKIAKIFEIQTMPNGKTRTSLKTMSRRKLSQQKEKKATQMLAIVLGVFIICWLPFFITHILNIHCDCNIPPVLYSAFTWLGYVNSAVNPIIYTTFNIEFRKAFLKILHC

[6] = Protection index, ratio of TD50 for motor impairment in ip dosed Swiss albino CD-1 mouse to ED50 for protection against 50 Hz current-induced seizures in ip dosed Swiss albino CD-1 mouse; type: toxicity, organism-based, Swiss CD-1; details: in vivo, read-out: Ratio TD50/ED50
Mus musculus [7] = assay: Antidepressant-like activity in Albino Swiss CD-1 mouse assessed as immobility time at 20 mg/kg, ip administered 30 mins prior to test measured for last 4 mins of 6 mins observation by forced swim test (reference value: 153.9 to 201.9 secs); type: functional
Mus musculus [8] = assay: Anxiolytic-like activity in Albino Swiss CD-1 mouse assessed as increase in number of punished crossings at 5 to 10 mg/kg, ip administered for 30 mins prior to test measured for 1 min by four-plate test; type: functional, organism-based
In short: (§1)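 Four-plate test in mice, i.p., 30 min before test; vehicle 0.9% NaCl; doses 1.25–10 mg/kg; number of punished crossings counted; mean ± SEM, n = 8–10 mice per group; ANOVA F statistics.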

Mus musculus [9] = assay: Anticonvulsant activity in ip dosed Albino Swiss CD-1 mouse assessed as dose required to protect against 50 Hz current-induced seizure; type: functional; details: Swiss CD-1, ip
Mus musculus [10] = assay: Toxicity in Albino Swiss CD-1 mouse assessed as death at 30 to 100 mg/kg, ip; type: organism-based; details: in vivo
In short: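 Deaths counted in mice during maximal electroshock (MES) seizure testing after i.p. dosing, 6 mice per dose (3 or 1 at some top doses); recorded as number dead/number tested alongside protection and rotarod motor impairment (10 rpm); untreated control group included.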

[11] = target: T1, 5-hydroxytryptamine receptor 1A (Homo sapiens) (UniProt P08908); assay: Displacement of [3H]8-OH-DPAT from recombinant human 5-HT1A receptor expressed in HEK293 cell membranes at 10^-5 M after 60 mins by liquid scintillation counting method
T1 sequence (whole entry): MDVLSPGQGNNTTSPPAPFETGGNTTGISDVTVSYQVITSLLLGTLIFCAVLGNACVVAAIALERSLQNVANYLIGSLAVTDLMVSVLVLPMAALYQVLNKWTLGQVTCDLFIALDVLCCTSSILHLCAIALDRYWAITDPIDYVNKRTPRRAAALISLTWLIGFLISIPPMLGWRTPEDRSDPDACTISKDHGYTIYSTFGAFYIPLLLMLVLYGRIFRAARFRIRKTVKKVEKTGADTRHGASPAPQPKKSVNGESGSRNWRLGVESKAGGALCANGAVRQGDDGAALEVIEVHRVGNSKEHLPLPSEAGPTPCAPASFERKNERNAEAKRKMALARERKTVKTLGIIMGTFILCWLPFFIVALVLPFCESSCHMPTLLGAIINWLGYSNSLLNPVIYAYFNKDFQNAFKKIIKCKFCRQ

[12] = target: T2, 5-hydroxytryptamine receptor 2A (Homo sapiens, UniProt P28223); assay: biochemical; type: cell-based, HEK293
T2 sequence (P28223 whole entry): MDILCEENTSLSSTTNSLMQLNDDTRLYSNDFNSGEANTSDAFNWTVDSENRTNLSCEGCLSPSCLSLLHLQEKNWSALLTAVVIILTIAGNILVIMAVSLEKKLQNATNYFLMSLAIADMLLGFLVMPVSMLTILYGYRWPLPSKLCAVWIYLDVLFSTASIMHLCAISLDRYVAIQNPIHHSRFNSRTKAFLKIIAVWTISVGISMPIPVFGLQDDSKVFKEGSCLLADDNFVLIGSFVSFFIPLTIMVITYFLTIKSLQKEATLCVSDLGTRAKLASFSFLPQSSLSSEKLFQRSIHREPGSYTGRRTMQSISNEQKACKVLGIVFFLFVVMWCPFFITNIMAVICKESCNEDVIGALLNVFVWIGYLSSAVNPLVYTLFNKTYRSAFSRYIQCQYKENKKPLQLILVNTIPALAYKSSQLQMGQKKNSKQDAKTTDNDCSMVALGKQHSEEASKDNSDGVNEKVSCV

[13] = target: T2, 5-hydroxytryptamine receptor 2A; assay: Antagonist activity at human 5-HT2A receptor expressed in CHO-K1 cells co-expressing Galpha16 assessed as decrease in serotonin calcium mobilization preincubated for 30 mins followed by serotonin challenge measured for 30 secs by aequorin-derived luminescence assay; type: functional, cell-based
[14] = target: T3, Alpha-1A adrenergic receptor (Homo sapiens, UniProt P35348); assay: Displacement of [3H]prazosin from recombinant human alpha1 adrenoceptor expressed in CHO cell membranes after 30 mins by liquid scintillation counting method
T3 sequence (P35348 whole entry): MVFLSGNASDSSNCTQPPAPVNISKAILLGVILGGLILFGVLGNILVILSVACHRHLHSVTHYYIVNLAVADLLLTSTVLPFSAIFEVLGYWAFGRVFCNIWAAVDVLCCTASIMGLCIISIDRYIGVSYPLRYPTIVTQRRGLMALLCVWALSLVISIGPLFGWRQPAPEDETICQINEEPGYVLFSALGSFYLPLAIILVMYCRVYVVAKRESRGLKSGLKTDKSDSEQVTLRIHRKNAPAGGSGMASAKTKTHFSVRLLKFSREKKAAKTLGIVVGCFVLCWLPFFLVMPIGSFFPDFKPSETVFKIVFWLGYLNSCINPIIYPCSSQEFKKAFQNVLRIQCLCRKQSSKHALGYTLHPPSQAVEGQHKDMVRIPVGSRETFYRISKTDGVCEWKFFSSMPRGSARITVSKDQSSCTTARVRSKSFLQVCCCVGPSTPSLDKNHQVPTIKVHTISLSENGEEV

Mus musculus [15] = assay: Antidepressant-like activity in Albino Swiss CD-1 mouse assessed as immobility time at 10 mg/kg, ip administered 30 mins prior to test measured for last 4 mins of 6 mins observation by forced swim test (reference value: 153.9 to 201.9 secs); type: functional
Mus musculus [16] = assay: Neurotoxicity in Albino Swiss CD-1 mouse assessed as motor impairment at 100 mg/kg, ip treated 30 mins prior to test by rotarod test; type: toxicity, organism-based; details: in vivo, 0.5 h
Mus musculus [17] = assay: Toxicity in Albino Swiss CD-1 mouse assessed as effect on locomotory activity at 5 to 10 mg/kg, ip administered for 30 mins prior to test measured for 1 min; type: organism-based; details: in vivo
In short: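 Mice dosed i.p. 30 min before test; vehicle groups received 0.9% NaCl. Spontaneous locomotion scored as number of crossings during a 1-min session. Each dose compared with its own vehicle group by Student t-test; mean ± SEM, n = 8–10 mice per group.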

Mus musculus [18] = assay: Anticonvulsant activity in Albino Swiss CD-1 mouse assessed as protection against 50 Hz current-induced seizure at 45 mg/kg, ip; type: functional, organism-based
Mus musculus [19] = assay: Antidepressant-like activity in ip dosed Albino Swiss CD-1 mouse assessed as decrease in immobility time administered […] prior to test measured for last 4 mins of 6 mins observation by forced swim test (reference value: 153.9 to 201.9 secs); type: functional
Mus musculus [20] = assay: Anxiolytic-like activity in ip dosed Albino Swiss CD-1 mouse assessed as increase in number of punished crossings administered for 30 mins prior to test measured for 1 min by four-plate test; type: functional; in short: as §1
Rattus norvegicus = assay: Antidepressant-like activity in ip dosed Wistar rat assessed as decrease in immobility time administered 45 mins prior to test measured for last 4 mins of 6 mins observation by forced swim test (reference value: 153.9 to 201.9 secs); type: functional
[21] = target: T4, Adrenergic receptor alpha-1 (Rattus norvegicus, UniProt P15823+P23944+P43140); assay: Displacement of [3H]-prazosin from Wistar rat cerebral cortex membranes alpha1 adrenoceptor by liquid scintillation counting method; design: species or system Membrane
T4 sequence (P15823 whole entry): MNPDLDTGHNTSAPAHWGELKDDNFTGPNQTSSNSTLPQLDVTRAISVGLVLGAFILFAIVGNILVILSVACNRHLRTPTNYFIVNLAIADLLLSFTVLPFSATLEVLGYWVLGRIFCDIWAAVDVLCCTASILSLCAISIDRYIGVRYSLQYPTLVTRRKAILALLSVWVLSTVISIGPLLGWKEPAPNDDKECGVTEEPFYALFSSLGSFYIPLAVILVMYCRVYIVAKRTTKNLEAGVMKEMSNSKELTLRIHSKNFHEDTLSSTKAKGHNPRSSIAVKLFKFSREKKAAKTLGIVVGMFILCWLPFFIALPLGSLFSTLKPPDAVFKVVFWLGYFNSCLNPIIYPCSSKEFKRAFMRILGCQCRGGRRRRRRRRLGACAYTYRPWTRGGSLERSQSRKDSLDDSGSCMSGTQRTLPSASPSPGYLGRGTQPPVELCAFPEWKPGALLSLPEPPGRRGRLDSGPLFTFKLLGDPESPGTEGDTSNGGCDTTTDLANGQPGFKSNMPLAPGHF
T4 sequence (P23944 whole entry): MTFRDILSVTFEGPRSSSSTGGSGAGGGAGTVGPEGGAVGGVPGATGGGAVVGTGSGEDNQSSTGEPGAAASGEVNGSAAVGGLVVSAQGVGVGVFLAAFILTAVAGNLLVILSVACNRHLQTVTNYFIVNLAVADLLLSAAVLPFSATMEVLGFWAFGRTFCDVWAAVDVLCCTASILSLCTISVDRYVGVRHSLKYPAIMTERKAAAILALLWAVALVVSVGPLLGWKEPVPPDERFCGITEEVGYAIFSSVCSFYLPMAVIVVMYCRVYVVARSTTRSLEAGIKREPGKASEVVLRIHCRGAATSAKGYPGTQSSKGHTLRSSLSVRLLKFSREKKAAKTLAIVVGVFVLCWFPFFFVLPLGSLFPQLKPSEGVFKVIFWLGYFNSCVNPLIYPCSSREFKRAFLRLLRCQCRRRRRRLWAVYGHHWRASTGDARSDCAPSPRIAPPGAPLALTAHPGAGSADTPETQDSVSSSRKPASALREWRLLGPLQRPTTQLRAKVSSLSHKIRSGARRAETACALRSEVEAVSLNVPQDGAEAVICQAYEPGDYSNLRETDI
T4 sequence (P43140 whole entry): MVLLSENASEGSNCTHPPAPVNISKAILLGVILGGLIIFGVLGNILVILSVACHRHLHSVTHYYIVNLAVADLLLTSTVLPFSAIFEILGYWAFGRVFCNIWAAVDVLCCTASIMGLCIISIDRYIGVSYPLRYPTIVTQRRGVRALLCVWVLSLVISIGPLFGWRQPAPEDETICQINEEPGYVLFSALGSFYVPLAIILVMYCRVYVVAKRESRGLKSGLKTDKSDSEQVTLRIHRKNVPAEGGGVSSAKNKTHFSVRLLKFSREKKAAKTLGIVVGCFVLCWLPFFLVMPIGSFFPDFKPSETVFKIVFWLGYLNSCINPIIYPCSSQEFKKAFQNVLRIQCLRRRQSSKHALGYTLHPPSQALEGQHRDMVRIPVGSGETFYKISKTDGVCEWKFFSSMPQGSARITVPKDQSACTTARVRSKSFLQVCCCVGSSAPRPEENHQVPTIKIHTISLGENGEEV

For `Cc1cccc(OCCOCCN2CCN(CCc3ccccc3)CC2)c1C.Cl.Cl`, the Time (Mus musculus [1]) was 157.6 s, the Ki [2] was 388 nM and the Activity (Mus musculus [3]) was “Active”. For the same molecule, the TD50 at 0.5 h [4] was 35.5 mg/kg, the Ki [5] was 200 nM and the Ki (D(2) dopamine receptor) was 1210 nM. For the same molecule, the selectivity ratio [6] was 1.6, the Time (Mus musculus [7]) was 162.1 s and the Activity (Mus musculus [8]) was “inactive”. The ED50 (Mus musculus [9]) was 22.2 mg/kg, the Activity (Mus musculus [10]) was “Non-Toxic” and the inhibition [11] was “inactive”. For the same molecule, the Ki [12] was 220 nM, the IC50 [13] was 6970 nM and the Ki [14] was 36 nM. The Time (Mus musculus [15]) was 161.1 s, the Activity (Mus musculus [16]) was “Toxic” and the Activity (Mus musculus [17]) was “Non-Toxic”. For the same molecule, the Activity (Mus musculus [18]) was “Active”.

`COc1ccccc1N1CCN(CCOCCOc2c(C)cccc2C)CC1.Cl` gave an ED (Mus musculus [19]) of 2.5 mg/kg, an ED (Mus musculus [20]) of 2.5 mg/kg and an ED (Rattus norvegicus) of 5 mg/kg. It also gave a Ki [21] of 23 nM.
